Laboratory results reported in ChEMBL document CHEMBL5303300, “EUbOPEN Chemogenomics Library - Multiplex” (2023).
Where “and” joins values, the source holds several entries; their conditions need not be identical. Identical values can stand only once.

Test system: U2OS
Assay: Multiplex assay against U2OS
Type: toxicity, cell-based
Conditions: human, number of replicates 2
In short: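 Compound was added to live cells that had been stained at seeding with Hoechst33342, BioTracker Green Microtubule Cytoskeleton Dye, MitoTracker Red and Annexin V Alexa Fluor 680, and imaging followed on a CQ1 microscope at 37°C and 5% CO2. CellPathfinder machine-learning gating divided cells into Hoechst high-intensity objects or normal cells, normal cells into healthy, pyknosed or fragmented nuclei, and pyknosed cells into mitotic or apoptotic. Tubulin, mitochondrial-mass and membrane-permeability phenotypes are per cents of healthy-nucleus cells.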

[1] = 12 h, 1 µM, compound concentration 1 uM
[2] = 12 h, 10 µM, compound concentration 10 uM
[3] = 24 h, 1 µM, compound concentration 1 uM
[4] = 24 h, 10 µM, compound concentration 10 uM
[5] = 48 h, 1 µM, compound concentration 1 uM
[6] = 48 h, 10 µM, compound concentration 10 uM

CCN1CCN(Cc2ccc(C(=O)Nc3ccc(C)c(Oc4ccc5c(c4)CC(=O)N5)c3)cc2C(F)(F)F)CC1.Cl.Cl
Population Apoptotic (%) [1]: 50%
Population Healthy Nuclei (%) [1]: 82% and 64%
Population Hoechst High Intensity Objects (%) [1]: 0% and 3%
Population Membrane Permeable-Phenotype (%) [1]: 0%
Population Mitochondria Different-Phenotype (%) [1]: 4% and 0%
Population Mitotic Cells (%) [1]: 50%
Population Normal (%) [1]: 100% and 96%
Population Pyknosed Nuclei (%) [1]: 12% and 19%
Population Tubulin-Different-Phenotype (%) [1]: 60% and 40%
Population Apoptotic (%) [2]: 42% and 45%
Population Fragmented Nuclei (%) [2]: 15% and 8%
Population Healthy Nuclei (%) [2]: 57% and 69%
Population Hoechst High Intensity Objects (%) [2]: 1% and 0%
Population Membrane Permeable-Phenotype (%) [2]: 33% and 14%
Population Mitochondria Different-Phenotype (%) [2]: 46%
Population Mitotic Cells (%) [2]: 57% and 54%
Population Normal (%) [2]: 98% and 100%
Population Pyknosed Nuclei (%) [2]: 26% and 22%
Population Tubulin-Different-Phenotype (%) [2]: 83% and 81%
Population Apoptotic (%) [3]: 66% and 63%
Population Fragmented Nuclei (%) [3]: 5% and 2%
Population Healthy Nuclei (%) [3]: 71% and 81%
Population Hoechst High Intensity Objects (%) [3]: 2% and 0%
Population Membrane Permeable-Phenotype (%) [3]: 0%
Population Mitochondria Different-Phenotype (%) [3]: 7% and 3%
Population Mitotic Cells (%) [3]: 33% and 36%
Population Normal (%) [3]: 97% and 100%
Population Pyknosed Nuclei (%) [3]: 23% and 15%
Population Tubulin-Different-Phenotype (%) [3]: 51% and 64%
Population Apoptotic (%) [4]: 65% and 64%
Population Fragmented Nuclei (%) [4]: 12% and 8%
Population Healthy Nuclei (%) [4]: 54% and 64%
Population Hoechst High Intensity Objects (%) [4]: 0%
Population Membrane Permeable-Phenotype (%) [4]: 29% and 26%
Population Mitochondria Different-Phenotype (%) [4]: 76% and 74%
Population Mitotic Cells (%) [4]: 35%
Population Normal (%) [4]: 100%
Population Pyknosed Nuclei (%) [4]: 32% and 27%
Population Tubulin-Different-Phenotype (%) [4]: 61% and 86%
Population Apoptotic (%) [5]: 78% and 66%
Population Fragmented Nuclei (%) [5]: 4% and 1%
Population Healthy Nuclei (%) [5]: 72% and 85%
Population Hoechst High Intensity Objects (%) [5]: 1% and 0%
Population Membrane Permeable-Phenotype (%) [5]: 4% and 1%
Population Mitochondria Different-Phenotype (%) [5]: 2% and 1%
Population Mitotic Cells (%) [5]: 21% and 33%
Population Normal (%) [5]: 98% and 99%
Population Pyknosed Nuclei (%) [5]: 22% and 13%
Population Tubulin-Different-Phenotype (%) [5]: 59% and 70%
Population Apoptotic (%) [6]: 83% and 80%
Population Fragmented Nuclei (%) [6]: 9% and 10%
Population Healthy Nuclei (%) [6]: 29% and 49%
Population Hoechst High Intensity Objects (%) [6]: 1% and 0%
Population Membrane Permeable-Phenotype (%) [6]: 66% and 31%
Population Mitochondria Different-Phenotype (%) [6]: 60% and 81%
Population Mitotic Cells (%) [6]: 16% and 19%
Population Normal (%) [6]: 98% and 99%
Population Pyknosed Nuclei (%) [6]: 60% and 40%
Population Tubulin-Different-Phenotype (%) [6]: 80% and 81%

CS(=O)(=O)c1ccc(C(=O)Nc2cc(F)cc(COc3ccc(Br)cc3CN3CC[C@H](O)C3)c2)c(Cl)c1.O=CO
Population Healthy Nuclei (%) [1]: 64% and 82%
Population Hoechst High Intensity Objects (%) [1]: 0%
Population Mitotic Cells (%) [1]: 20% and 12%
Population Pyknosed Nuclei (%) [1]: 8% and 13%
Population Healthy Nuclei (%) [2]: 31% and 70%
Population Hoechst High Intensity Objects (%) [2]: 0%
Population Mitotic Cells (%) [2]: 44% and 57%
Population Pyknosed Nuclei (%) [2]: 21% and 25%
Population Healthy Nuclei (%) [3]: 82% and 53%
Population Hoechst High Intensity Objects (%) [3]: 0%
Population Mitotic Cells (%) [3]: 21% and 46%
Population Pyknosed Nuclei (%) [3]: 15% and 20%
Population Healthy Nuclei (%) [4]: 32% and 68%
Population Hoechst High Intensity Objects (%) [4]: 0%
Population Mitotic Cells (%) [4]: 20% and 26%
Population Pyknosed Nuclei (%) [4]: 25% and 28%
Population Healthy Nuclei (%) [5]: 57% and 85%
Population Hoechst High Intensity Objects (%) [5]: 0%
Population Mitotic Cells (%) [5]: 11% and 15%
Population Pyknosed Nuclei (%) [5]: 18%
Population Healthy Nuclei (%) [6]: 19% and 52%
Population Hoechst High Intensity Objects (%) [6]: 0%
Population Mitotic Cells (%) [6]: 12% and 9%
Population Pyknosed Nuclei (%) [6]: 44% and 38%
